Data from ChEMBL document CHEMBL1139831, “The influence of modifications in imide fragment structure on 5-HT(1A) and 5-HT(7) receptor affinity and in vivo pharmacological properties of some new 1-(m-trifluoromethylphenyl)piperazines” (Bioorg Med Chem, 2007).

Key:
Rattus norvegicus [1] = experiment: Effect on lower lip retraction in Wistar rat at 10 mg/kg; format: functional
Procedure, shortened: (§1)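 Male Wistar rats (290–310 g) dosed ip in 1% Tween 80 (2 ml/kg), caged singly; lower lip retraction scored 15, 30 and 45 min after dosing as 0 (incisors not visible), 0.5 (partly) or 1 (completely visible), totals up to 3 per rat. n = 6 per group; one-way ANOVA followed by Dunnett's test.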

Rattus norvegicus [2] = experiment: Effect on lower lip retraction in Wistar rat at 20 mg/kg; format: functional; procedure, shortened: as §1
Rattus norvegicus [3] = experiment: Effect on 8-OH-DPAT-induced lower lip retraction in Wistar rat at 10 mg/kg; format: functional
Rattus norvegicus [4] = experiment: Effect on 8-OH-DPAT-induced lower lip retraction in Wistar rat at 20 mg/kg; format: functional
[5] = target: T1, 5-hydroxytryptamine receptor 1A (Rattus norvegicus, UniProt P19327); experiment: Displacement of [3H]8-OH-DPAT from 5HT1A in rat hippocampal membranes; format: cell membranes, Hippocampus, Membrane
T1 sequence (P19327 whole entry): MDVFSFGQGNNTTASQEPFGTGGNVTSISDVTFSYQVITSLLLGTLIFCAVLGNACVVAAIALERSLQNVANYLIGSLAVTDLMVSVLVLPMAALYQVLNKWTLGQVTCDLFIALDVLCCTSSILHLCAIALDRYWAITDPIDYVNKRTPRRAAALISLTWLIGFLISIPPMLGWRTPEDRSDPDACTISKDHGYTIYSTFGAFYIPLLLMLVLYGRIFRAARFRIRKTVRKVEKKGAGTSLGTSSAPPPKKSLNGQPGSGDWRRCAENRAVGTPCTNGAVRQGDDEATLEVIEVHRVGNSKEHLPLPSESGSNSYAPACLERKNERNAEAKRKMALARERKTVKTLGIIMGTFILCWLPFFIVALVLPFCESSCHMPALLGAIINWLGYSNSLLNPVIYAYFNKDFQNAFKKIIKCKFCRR
Procedure, shortened: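 Rat hippocampal membranes, [3H]-8-OH-DPAT as radioligand, 5-HT defining nonspecific binding. 7–9 drug concentrations run in triplicate, at least three separate experiments. Filtration through GF/B filters with three ice-cold buffer washes, scintillation counting. Ki from non-linear regression of binding isotherms via Cheng-Prusoff equation.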

D(2) dopamine receptor = D(2) dopamine receptor (Rattus norvegicus, UniProt P61169); experiment: Displacement of [3H]spiperone from dopamine D2 receptor in rat striatal membranes; format: cell membranes, Membrane
D(2) dopamine receptor, sequence (P61169 whole entry): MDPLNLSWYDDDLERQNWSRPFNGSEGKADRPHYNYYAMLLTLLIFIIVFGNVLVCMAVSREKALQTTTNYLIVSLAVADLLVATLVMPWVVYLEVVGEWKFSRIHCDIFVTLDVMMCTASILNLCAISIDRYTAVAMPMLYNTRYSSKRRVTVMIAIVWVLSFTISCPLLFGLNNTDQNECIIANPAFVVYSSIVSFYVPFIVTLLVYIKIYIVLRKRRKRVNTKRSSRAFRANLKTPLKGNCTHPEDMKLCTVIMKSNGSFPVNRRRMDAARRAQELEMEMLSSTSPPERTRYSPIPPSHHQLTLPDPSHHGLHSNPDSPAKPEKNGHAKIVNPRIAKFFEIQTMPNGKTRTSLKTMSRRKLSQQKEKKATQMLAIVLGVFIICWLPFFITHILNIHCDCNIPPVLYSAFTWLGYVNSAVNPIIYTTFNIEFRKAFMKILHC
Procedure, shortened: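 Competition binding on rat striatal membranes using [3H]-spiperone, butaclamol for nonspecific binding; filtration through GF/B filters and scintillation counting. Run at two compound concentrations, each in triplicate, and affinity expressed as estimated Ki.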

[6] = Displacement of [3H]prazosin from adrenergic alpha1 receptor in rat cortical membranes; format: cell membranes, Membrane
Procedure, shortened: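 Rat cortical membranes with [3H]-prazosin; phentolamine defines nonspecific binding. 7–9 drug concentrations in triplicate, at least three separate experiments; stopped by GF/B filtration with three ice-cold buffer washes, bound radioactivity by liquid scintillation counting; Ki from non-linear regression and Cheng-Prusoff equation.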

[7] = target: 5-hydroxytryptamine receptor 7 (Homo sapiens, UniProt P34969); experiment: Displacement of [3H]5-CT from human 5HT7 expressed in HEK293 cells; format: cell-based
5-hydroxytryptamine receptor 7, sequence (P34969 whole entry): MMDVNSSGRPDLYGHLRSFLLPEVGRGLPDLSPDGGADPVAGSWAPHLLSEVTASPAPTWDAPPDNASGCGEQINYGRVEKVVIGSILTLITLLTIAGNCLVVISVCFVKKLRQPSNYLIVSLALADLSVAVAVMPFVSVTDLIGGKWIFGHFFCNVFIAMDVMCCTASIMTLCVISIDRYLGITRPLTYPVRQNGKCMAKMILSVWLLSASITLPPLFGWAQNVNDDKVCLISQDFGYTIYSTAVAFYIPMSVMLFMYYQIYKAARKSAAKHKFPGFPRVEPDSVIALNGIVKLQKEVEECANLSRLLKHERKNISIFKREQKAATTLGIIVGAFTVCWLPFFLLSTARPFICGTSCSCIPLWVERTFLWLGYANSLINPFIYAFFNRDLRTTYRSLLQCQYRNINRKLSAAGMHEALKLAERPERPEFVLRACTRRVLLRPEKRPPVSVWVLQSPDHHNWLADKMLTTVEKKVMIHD
Procedure, shortened: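 HEK293 cells stably transfected with human 5-HT7(b) cDNA; membranes (10 µg protein) incubated 1 h at 37 °C in 50 mM Tris-HCl pH 7.4 with 4 mM MgCl2, 0.1 mM pargyline, 0.1% ascorbic acid, 0.5 nM [3H]-5-CT and 7–9 test concentrations in triplicate; 10 µM 5-HT defines nonspecific binding. GF/B filtration, scintillation counting; Ki via Cheng-Prusoff from ≥3 experiments.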

Mus musculus [8] = species on record: Mus musculus; settings: Swiss Albino, 5 mg/kg
Mus musculus [9] = species on record: Mus musculus; settings: Swiss Albino, 10 mg/kg
Mus musculus [10] = species on record: Mus musculus; settings: Swiss Albino, 5 mg/kg; remark: listed apart in the source
Mus musculus [11] = species on record: Mus musculus; settings: Swiss Albino, 10 mg/kg; remark: listed apart in the source
Mus musculus [12] = species on record: Mus musculus; settings: Swiss Albino, 10 mg/kg; remark: listed apart in the source
Mus musculus [13] = species on record: Mus musculus; settings: Swiss Albino, 10 mg/kg; remark: listed apart in the source
Mus musculus [14] = species on record: Mus musculus; settings: Swiss Albino, 5 mg/kg; remark: listed apart in the source
Mus musculus [15] = species on record: Mus musculus; settings: Swiss Albino, 10 mg/kg; remark: listed apart in the source
Mus musculus [16] = species on record: Mus musculus; settings: Swiss Albino, 5 mg/kg; remark: listed apart in the source
Mus musculus [17] = species on record: Mus musculus; settings: Swiss Albino, 10 mg/kg; remark: listed apart in the source
Rattus norvegicus [18] = experiment: Effect on lower lip retraction in Wistar rat at 5 mg/kg; format: functional; procedure, shortened: as §1
Rattus norvegicus [19] = experiment: Effect on 8-OH-DPAT-induced lower lip retraction in Wistar rat at 5 mg/kg; format: functional
Mus musculus [20] = species on record: Mus musculus; settings: Swiss Albino, 2.5 mg/kg
Mus musculus [21] = species on record: Mus musculus; settings: Swiss Albino, 2.5 mg/kg; remark: listed apart in the source
Mus musculus [22] = species on record: Mus musculus; settings: Swiss Albino, 5 mg/kg; remark: listed apart in the source
Mus musculus [23] = species on record: Mus musculus; settings: Swiss Albino, 5 mg/kg; remark: listed apart in the source
Mus musculus [24] = species on record: Mus musculus; settings: Swiss Albino, 2.5 mg/kg; remark: listed apart in the source
Mus musculus [25] = species on record: Mus musculus; settings: Swiss Albino, 2.5 mg/kg; remark: listed apart in the source
Mus musculus [26] = species on record: Mus musculus; settings: Swiss Albino, 20 mg/kg
Mus musculus [27] = species on record: Mus musculus; settings: Swiss Albino, 20 mg/kg; remark: listed apart in the source
Mus musculus [28] = species on record: Mus musculus; settings: Swiss Albino, 20 mg/kg; remark: listed apart in the source
Mus musculus [29] = species on record: Mus musculus; settings: Swiss Albino, 10 mg/kg; remark: listed apart in the source
Mus musculus [30] = species on record: Mus musculus; settings: Swiss Albino, 20 mg/kg; remark: listed apart in the source
Mus musculus [31] = species on record: Mus musculus; settings: Swiss Albino, 20 mg/kg; remark: listed apart in the source
Mus musculus [32] = experiment: Anxiolytic activity in Swiss Albino mouse assessed as number of punished crossings for 60 secs at 2.5 mg/kg administered 30 mins before the test by four-plate test; format: functional
Procedure, shortened: (§2)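 Male Albino Swiss mice (24–28 g), compound suspended in 1% aqueous Tween 80, given ip (10 ml/kg). Mouse placed in box with four metal floor plates, 15 s exploration, then floor electrified (120 V, 0.5 s) at each plate-to-plate crossing, no new shock for 3 s. Punished crossings counted over 60 s. n = 9-10/group; one-way ANOVA then Dunnett's test.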

Mus musculus [33] = experiment: Anxiolytic activity in Swiss Albino mouse assessed as number of punished crossings for 60 secs at 5 mg/kg administered 30 mins before the test by four-plate test; format: functional
Procedure, shortened: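 Male Albino Swiss mice dosed ip (1% aqueous Tween 80, 10 ml/kg) 30 min beforehand. Opaque box floored with four metal plates; 15 s free exploration, then each plate-to-plate crossing triggers a 0.5 s, 120 V floor shock, with no new shock for 3 s if running continues. Punished crossings counted over 60 s; n = 9-10, ANOVA plus Dunnett's test.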

Mus musculus [34] = experiment: Anxiolytic activity in Swiss Albino mouse assessed as number of punished crossings for 60 secs at 1.25 mg/kg administered 30 mins before the test by four-plate test; format: functional; procedure, shortened: as §2

With `O=C1C2CC=CCC2C(=O)N1C1CCC(N2CCN(c3cccc(C(F)(F)F)c3)CC2)CC1` (centres undefined) the Activity (Rattus norvegicus [1]) was 0.7, the Activity (Rattus norvegicus [2]) was 1.3 and the Activity (Rattus norvegicus [3]) was 2.1. It also gave an Activity (Rattus norvegicus [4]) of 1.9, a Ki [5] of 1.5 nM and a Ki (D(2) dopamine receptor) of 4680 nM. It also gave a Ki [6] of 43 nM, a Ki [7] of 335 nM and a deltaT (Mus musculus [8]) of -0.4 °C. For the same compound, the deltaT (Mus musculus [9]) was -1.1 °C, the deltaT (Mus musculus [10]) was -0.1 °C and the deltaT (Mus musculus [11]) was -1 °C. It also gave a deltaT (Mus musculus [12]) of -0.5 °C, a deltaT (Mus musculus [13]) of -0.3 °C and a deltaT (Mus musculus [14]) of -0.7 °C. It also gave a deltaT (Mus musculus [15]) of -1.7 °C, a deltaT (Mus musculus [16]) of -0.4 °C and a deltaT (Mus musculus [17]) of -1.3 °C.

With `O=C1C2=C(CCCC2)C(=O)N1C1CCC(N2CCN(c3cccc(C(F)(F)F)c3)CC2)CC1` (centres undefined) the Activity (Rattus norvegicus [18]) was 1.8, the Activity (Rattus norvegicus [1]) was 2 and the Activity (Rattus norvegicus [2]) was 2. It also gave an Activity (Rattus norvegicus [19]) of 2.5, an Activity (Rattus norvegicus [3]) of 1.9 and an Activity (Rattus norvegicus [4]) of 1.8. The Ki [5] was 0.3 nM, the Ki (D(2) dopamine receptor) was 2640 nM and the Ki [6] was 4 nM. For the same compound, the Ki [7] was > 5000 nM, the deltaT (Mus musculus [8]) was -0.7 °C and the deltaT (Mus musculus [20]) was -0.4 °C. For the same compound, the deltaT (Mus musculus [10]) was -0.3 °C, the deltaT (Mus musculus [21]) was 0.1 °C and the deltaT (Mus musculus [22]) was 0.2 °C. It also gave a deltaT (Mus musculus [23]) of 0.1 °C, a deltaT (Mus musculus [14]) of -1.2 °C and a deltaT (Mus musculus [24]) of -0.4 °C. It also gave a deltaT (Mus musculus [16]) of -1.4 °C and a deltaT (Mus musculus [25]) of -0.5 °C.

`O=C1C2CC=CCC2C(=O)N1CCCCN1CCN(c2cccc(C(F)(F)F)c2)CC1` (cis isomer) showed an Activity (Rattus norvegicus [1]) of 1.4, an Activity (Rattus norvegicus [2]) of 1.8 and an Activity (Rattus norvegicus [3]) of 1.9. The Activity (Rattus norvegicus [4]) was 0.5, the Ki [5] was 34 nM and the Ki (D(2) dopamine receptor) was 2720 nM. For the same compound, the Ki [6] was 73 nM, the Ki [7] was 31 nM and the deltaT (Mus musculus [9]) was -0.9 °C. For the same compound, the deltaT (Mus musculus [26]) was -1.6 °C, the deltaT (Mus musculus [11]) was -0.6 °C and the deltaT (Mus musculus [27]) was -1.5 °C. The deltaT (Mus musculus [28]) was -1.2 °C, the deltaT (Mus musculus [29]) was -0.6 °C and the deltaT (Mus musculus [15]) was -0.3 °C. The deltaT (Mus musculus [30]) was -1.5 °C, the deltaT (Mus musculus [17]) was -0.2 °C and the deltaT (Mus musculus [31]) was -1.3 °C.

Work on `CN1C(=O)CN=C(c2ccccc2)c2cc(Cl)ccc21` [DIAZEPAM] yielded an Activity (Mus musculus [32]) of 6.8, an Activity (Mus musculus [33]) of 6.7 and an Activity (Mus musculus [34]) of 5.5.
